According to ChEMBL document CHEMBL1137537, “Novel oxotremorine-related heterocyclic derivatives: Synthesis and in vitro pharmacology at the muscarinic receptor subtypes” (Bioorg Med Chem, 2007):

Legend:
[1] = target: T1, Muscarinic acetylcholine receptor M5 (Homo sapiens, UniProt P08912); experiment: Displacement of [3H]QNB from human muscarinic M5 receptor expressed in CHO cells; type: cell-based
T1 sequence (P08912 whole entry): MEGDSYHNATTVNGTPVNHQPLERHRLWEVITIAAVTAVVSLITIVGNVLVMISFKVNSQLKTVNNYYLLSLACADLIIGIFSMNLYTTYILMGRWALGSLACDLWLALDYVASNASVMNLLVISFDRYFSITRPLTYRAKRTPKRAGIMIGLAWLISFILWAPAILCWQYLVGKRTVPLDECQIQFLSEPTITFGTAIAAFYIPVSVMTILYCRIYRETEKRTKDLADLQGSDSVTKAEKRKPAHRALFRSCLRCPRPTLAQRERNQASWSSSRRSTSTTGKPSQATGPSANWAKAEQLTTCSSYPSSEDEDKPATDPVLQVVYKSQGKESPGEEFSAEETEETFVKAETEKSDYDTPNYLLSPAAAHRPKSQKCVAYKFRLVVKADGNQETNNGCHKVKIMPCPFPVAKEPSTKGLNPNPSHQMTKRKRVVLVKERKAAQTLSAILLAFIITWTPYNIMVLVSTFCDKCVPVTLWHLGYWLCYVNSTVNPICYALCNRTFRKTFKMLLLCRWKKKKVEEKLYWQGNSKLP

[2] = target: T2, Muscarinic acetylcholine receptor M2 (Homo sapiens, UniProt P08172); experiment: Displacement of [3H]QNB from human muscarinic M2 receptor expressed in CHO cells; type: cell-based
T2 sequence (P08172 whole entry): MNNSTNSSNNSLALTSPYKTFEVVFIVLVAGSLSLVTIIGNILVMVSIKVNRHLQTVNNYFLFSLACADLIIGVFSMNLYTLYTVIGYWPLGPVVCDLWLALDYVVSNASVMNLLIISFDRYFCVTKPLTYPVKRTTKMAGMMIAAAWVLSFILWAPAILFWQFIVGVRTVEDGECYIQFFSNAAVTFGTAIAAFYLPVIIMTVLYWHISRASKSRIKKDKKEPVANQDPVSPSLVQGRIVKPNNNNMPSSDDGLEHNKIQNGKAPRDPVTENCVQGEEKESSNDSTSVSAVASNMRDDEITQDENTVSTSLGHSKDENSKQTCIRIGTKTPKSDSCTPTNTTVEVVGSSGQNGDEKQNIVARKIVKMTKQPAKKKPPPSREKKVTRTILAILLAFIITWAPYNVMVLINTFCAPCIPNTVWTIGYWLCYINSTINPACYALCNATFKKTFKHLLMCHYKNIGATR
In short: (§1)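 Membranes (10-50 µg protein) from stable CHO lines expressing human m2-m5, competed against 180 pM [3H]QNB in 50 mM Tris-HCl pH 7.4 with 1% DMSO; 120 min at 25 °C to equilibrium; nonspecific binding with 0.5 µM atropine; GF-C filtration, scintillation counting; IC50 by logistic fit, Ki via Cheng–Prusoff using saturation-derived KD (5–2500 pM [3H]QNB).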

Cavia porcellus = species on record: Cavia porcellus; experiment: Intrinsic activity at muscarinic M2 receptor in electrically stimulated guinea-pig left atrium relative to benthanechol; type: tissue-based; conditions: Cardiac atrium
In short: (§2)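 Intrinsic activity as ratio of compound's maximal response to that of reference full agonist (McN-A-343 for vas deferens, bethanechol for atrium and ileum), from cumulative concentration–response curves; mean of 6-8 experiments.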

Oryctolagus cuniculus = species on record: Oryctolagus cuniculus; experiment: Intrinsic activity at muscarinic M1 receptor in electrically stimulated New Zealand rabbit vas deferens relative to McN-A-343; type: tissue-based; in short: as §2
[3] = target: T3, Muscarinic acetylcholine receptor M3 (Cavia porcellus, UniProt Q8VH26); experiment: Agonist activity at muscarinic M3 receptor in guinea-pig ileum; type: functional, tissue-based
In short: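 Guinea-pig ileal segments 2–3 cm, 1.0 g tension, 37 °C Krebs-Henseleit with carbogen, 45 min equilibration; isometric contractions to cumulative agonist concentrations; pEC50 by least-squares linear regression; mean of 6-8 experiments.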

[4] = Agonist activity at muscarinic M1 receptor in electrically stimulated New Zealand rabbit vas deferens; type: functional, tissue-based; conditions: Oryctolagus cuniculus
[5] = target: T3, Muscarinic acetylcholine receptor M3; experiment: Binding affinity to muscarinic M3 receptor in guinea-pig ileum; type: tissue-based
In short: (§3)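 Apparent affinity pKD: for full agonists by receptor inactivation with phenoxybenzamine (1-10 µM, 20-30 min); for partial agonists by McKay's method comparing curves with reference full agonist; mean of 6-8 experiments.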

[6] = target: T4, Muscarinic acetylcholine receptor M1 (Homo sapiens, UniProt P11229); experiment: biochemical; type: cell-based, CHO
T4 sequence (P11229 whole entry): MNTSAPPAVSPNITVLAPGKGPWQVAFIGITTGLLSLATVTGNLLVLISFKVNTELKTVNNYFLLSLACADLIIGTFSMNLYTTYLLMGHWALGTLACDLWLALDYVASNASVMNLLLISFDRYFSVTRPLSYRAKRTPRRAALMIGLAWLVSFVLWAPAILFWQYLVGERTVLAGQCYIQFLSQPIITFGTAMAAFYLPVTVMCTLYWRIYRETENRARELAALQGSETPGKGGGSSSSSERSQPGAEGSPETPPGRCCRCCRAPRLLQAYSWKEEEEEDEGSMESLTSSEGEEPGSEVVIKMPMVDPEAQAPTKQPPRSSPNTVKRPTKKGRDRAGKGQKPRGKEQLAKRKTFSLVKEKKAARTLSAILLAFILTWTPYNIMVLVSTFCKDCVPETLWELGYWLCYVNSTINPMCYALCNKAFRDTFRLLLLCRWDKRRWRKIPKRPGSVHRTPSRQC

[7] = target: Muscarinic acetylcholine receptor M3 (Cavia porcellus) (UniProt Q8VH26); experiment: Intrinsic activity at muscarinic M3 receptor in guinea-pig ileum relative to benthanechol; type: tissue-based; in short: as §2
[8] = target: Muscarinic acetylcholine receptor M3 (Homo sapiens, UniProt P20309); experiment: Displacement of [3H]QNB from human muscarinic M3 receptor expressed in CHO cells; type: cell-based
[9] = Agonist activity at muscarinic M2 receptor in electrically stimulated guinea-pig left atrium; type: functional, tissue-based; conditions: Cavia porcellus, Cardiac atrium
[10] = Binding affinity to muscarinic M1 receptor in electrically stimulated New Zealand rabbit vas deferens; type: tissue-based, Oryctolagus cuniculus; in short: as §3
[11] = Binding affinity to muscarinic M2 receptor in electrically stimulated guinea-pig left atrium; type: tissue-based, Cavia porcellus, Cardiac atrium; in short: as §3
[12] = target: T5, Muscarinic acetylcholine receptor M4 (Homo sapiens, UniProt P08173); experiment: Displacement of [3H]QNB from human muscarinic M4 receptor expressed in CHO cells; type: cell-based; in short: as §1
T5 sequence (P08173 whole entry): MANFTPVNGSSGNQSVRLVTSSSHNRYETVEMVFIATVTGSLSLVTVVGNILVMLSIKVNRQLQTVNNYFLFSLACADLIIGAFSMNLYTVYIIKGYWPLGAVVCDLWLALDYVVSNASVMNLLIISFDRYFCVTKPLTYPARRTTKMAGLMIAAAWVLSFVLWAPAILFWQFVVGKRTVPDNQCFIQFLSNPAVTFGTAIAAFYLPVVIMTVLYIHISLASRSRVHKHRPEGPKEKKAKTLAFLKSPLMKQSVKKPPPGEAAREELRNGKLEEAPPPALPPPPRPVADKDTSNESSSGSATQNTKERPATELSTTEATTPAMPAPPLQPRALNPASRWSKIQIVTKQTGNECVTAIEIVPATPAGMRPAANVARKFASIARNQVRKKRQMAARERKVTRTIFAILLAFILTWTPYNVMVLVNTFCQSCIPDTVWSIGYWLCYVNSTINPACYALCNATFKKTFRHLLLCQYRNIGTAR

[13] = Antagonist activity at muscarinic M1 receptor in electrically stimulated New Zealand rabbit vas deferens; type: functional, Oryctolagus cuniculus
In short: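 Antagonist mode: after 30 min incubation with test compound (10 nM–100 µM), concentration–response curve to full agonist (bethanechol or McN-A-343) repeated; pKB as molar concentration giving twofold EC50 shift, Furchgott's method; mean of 6-8 experiments.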

Muscarinic acetylcholine receptor M3 (Homo sapiens, UniProt P20309), sequence (P20309 whole entry): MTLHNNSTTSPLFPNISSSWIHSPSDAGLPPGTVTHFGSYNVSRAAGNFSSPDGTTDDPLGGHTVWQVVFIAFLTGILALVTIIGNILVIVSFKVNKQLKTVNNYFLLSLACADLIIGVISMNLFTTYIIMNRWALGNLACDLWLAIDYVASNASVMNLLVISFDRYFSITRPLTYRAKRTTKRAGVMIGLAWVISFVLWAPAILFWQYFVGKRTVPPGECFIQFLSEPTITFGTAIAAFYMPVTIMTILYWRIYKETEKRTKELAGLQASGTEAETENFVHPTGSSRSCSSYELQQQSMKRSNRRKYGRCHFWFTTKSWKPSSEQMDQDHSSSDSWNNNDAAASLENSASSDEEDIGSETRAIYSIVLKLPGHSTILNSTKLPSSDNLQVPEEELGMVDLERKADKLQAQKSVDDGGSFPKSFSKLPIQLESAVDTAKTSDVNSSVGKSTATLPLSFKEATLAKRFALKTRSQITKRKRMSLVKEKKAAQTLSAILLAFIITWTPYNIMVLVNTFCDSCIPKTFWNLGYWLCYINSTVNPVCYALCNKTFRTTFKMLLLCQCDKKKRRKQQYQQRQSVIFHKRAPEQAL
T3 sequence (Q8VH26 whole entry): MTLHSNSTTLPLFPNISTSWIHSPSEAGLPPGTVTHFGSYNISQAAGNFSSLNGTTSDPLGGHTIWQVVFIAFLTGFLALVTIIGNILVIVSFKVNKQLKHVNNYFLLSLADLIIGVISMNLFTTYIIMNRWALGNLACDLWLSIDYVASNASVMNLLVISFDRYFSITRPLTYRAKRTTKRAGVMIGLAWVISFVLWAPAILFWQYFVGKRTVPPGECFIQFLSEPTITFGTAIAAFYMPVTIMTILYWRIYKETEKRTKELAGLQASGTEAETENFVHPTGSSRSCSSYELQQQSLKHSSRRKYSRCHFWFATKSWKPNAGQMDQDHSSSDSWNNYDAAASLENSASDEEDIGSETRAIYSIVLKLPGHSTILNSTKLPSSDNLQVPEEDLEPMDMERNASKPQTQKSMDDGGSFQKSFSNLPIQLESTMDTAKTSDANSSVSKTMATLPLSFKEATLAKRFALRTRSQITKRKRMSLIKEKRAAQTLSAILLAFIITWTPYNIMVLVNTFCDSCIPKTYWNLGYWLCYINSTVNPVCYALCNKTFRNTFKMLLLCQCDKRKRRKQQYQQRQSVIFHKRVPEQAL
Muscarinic acetylcholine receptor M3 (Cavia porcellus), sequence (Q8VH26 1-587): as the sequence (Q8VH26 whole entry) above

SMILES	Ki [1] [µM]	Ki [2] [µM]	Intrinsic activity (Cavia porcellus)	Intrinsic activity (Oryctolagus cuniculus)	EC50 [3] [µM]	EC50 [4] [µM]	Kd [5] [µM]	Ki [6] [µM]	Intrinsic activity [7]	Ki [8] [µM]	EC50 [9] [µM]	pKd [10]	pKd [11]	Ki [12] [µM]	pKb [13]
C[N+]1(CC#CCN2OCCC2=O)CCc2ccccc2C1 (stereo unspecified)	> 10	> 10	–	–	–	–	–	–	–	–	–	–	–	–	–
Cc1cc(OCC#CC[N+](C)(C)C)no1.[I-]	6.31	0.05	1	0.9	0.00724	0.0398	0.676	> 10	1	3.99	0.00661	6.97	7.03	0.682	–
Cc1cc(OCC#CCN(C)C)no1.O=C(O)/C=C/C(=O)O	> 10	3.8	1	0.6	0.794	3.47	39.8	> 10	1.1	> 10	0.513	5.45	3.56	1.1	–
CC(C[N+](C)(C)C)OC(N)=O (stereo unspecified) [BETHANECHOL]	–	–	1	–	0.427	–	12.6	–	1	–	0.646	–	5.37	–	–
O=C1CCON1CC#CCN1C2CCCC1CC2	> 10	> 10	–	–	–	–	–	–	–	–	–	–	–	–	–
Cc1cc(OCC#CC[N+]2(C)CCCC2)no1.[I-]	7.51	2.04	1	0	0.55	–	1.66	7.68	0.9	7.39	0.251	–	6.72	5.93	6.01
CN(C)CC#CCOc1cc(-c2ccccc2)on1	> 10	> 10	–	–	–	–	–	–	–	–	–	–	–	–	–
C[N+](C)(C)CC#CCOC(=O)Nc1cccc(Cl)c1.[Cl-]	–	–	–	1	–	0.398	–	–	–	–	–	7.2	–	–	–
C(#CCOc1ccon1)CO/N=C1\CN2CCC1CC2.O=C(O)/C=C/C(=O)O	–	–	0.7	0	1.02	–	3.63	–	0.9	–	3.09	–	5.97	–	5.85
C[N+]1(CC#CCN2OCCC2=O)CCCCC1	> 10	> 10	–	–	–	–	–	–	–	–	–	–	–	–	–
C(#CCN1CCCCC1)COC1=NOCC1.O=C(O)C(=O)O	5.14	0.876	0.6	0	1.78	–	21.9	4.55	1	3.92	1.1	–	6.22	6.04	5.91
O=C1CCON1CC#CCN1CCc2ccccc2C1	> 10	> 10	–	–	–	–	–	–	–	–	–	–	–	–	–
C[N+]1(CC#CCOC2=NOCC2)CCc2ccccc21 (stereo unspecified)	> 10	4.1	–	–	–	–	–	> 10	–	5.54	–	–	–	> 10	–
C[N+]1(CC#CCOC2=NOCC2)CCc2ccccc2C1 (stereo unspecified)	5.66	0.474	–	–	–	–	–	6.96	–	0.887	–	–	–	2.26	–
O=C1CCON1CC#CCN1CCCC1	0.51	0.07	–	–	–	–	–	0.905	–	0.392	–	–	–	0.222	–
C[N+]12CCC(CC1)/C(=N/OCC#CCOc1ccon1)C2.[I-]	> 10	> 10	–	0.9	3.55	4.27	9.33	–	0.7	–	> 100	3.82	–	–	–
C(#CCN1CCc2ccccc21)COC1=NOCC1	> 10	> 10	–	–	–	–	–	–	–	–	–	–	–	–	–
C(#CCN1CCc2ccccc2C1)COC1=NOCC1	> 10	> 10	–	–	–	–	–	–	–	–	–	–	–	–	–
C[N+]1(CC#CCN2OCCC2=O)CCc2ccccc21 (stereo unspecified)	> 10	> 10	–	–	–	–	–	–	–	–	–	–	–	–	–
